Assays:
Details in all cases: in vivo
[1] = Biodistribution in Fisher rat urine at 1 to 3 mCi, iv after 20 mins; assay type: ADME, organism-based
Outline: (§1)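 Fisher rats (200–300 g) given [¹¹C]HC-15 or [¹⁸F]HC-15 (1–3 mCi, sub-pharmacologic) by tail-vein iv injection under conscious restraint. Sacrificed by decapitation under halothane anesthesia at 20 min, tissues excised and weighed, decay-corrected radioactivity gamma-counted. Expressed as %ID and %ID/g; values are the average of four rats.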

[2] = system: Lung; experiment: Biodistribution in Fisher rat lung at 1 to 3 mCi, iv after 20 mins; assay type: ADME, organism-based; outline: as §1
[3] = Biodistribution in Fisher rat right ventricle at 1 to 3 mCi, iv after 20 mins; assay type: ADME, organism-based, Heart right ventricle; outline: as §1
[4] = system: Liver; experiment: Biodistribution in Fisher rat liver at 1 to 3 mCi, iv after 20 mins; assay type: ADME, organism-based; outline: as §1
[5] = system: Brain; experiment: Biodistribution in Fisher rat brain at 1 to 3 mCi, iv after 20 mins; assay type: ADME, organism-based; outline: as §1
[6] = system: Solar plexus; experiment: Biodistribution in Fisher rat solar plexus at 1 to 3 mCi, iv after 20 mins; assay type: ADME, organism-based; outline: as §1
[7] = Biodistribution in Fisher rat left ventricle at 1 to 3 mCi, iv after 20 mins; assay type: ADME, organism-based, Heart left ventricle; outline: as §1
[8] = system: Kidney; experiment: Biodistribution in Fisher rat kidney at 1 to 3 mCi, iv after 20 mins; assay type: ADME, organism-based; outline: as §1
[9] = system: Septum; experiment: Biodistribution in Fisher rat septum at 1 to 3 mCi, iv after 20 mins; assay type: ADME, organism-based; outline: as §1
[10] = Biodistribution in Fisher rat left atrium at 1 to 3 mCi, iv after 20 mins; assay type: ADME, organism-based, Cardiac atrium; outline: as §1
[11] = Biodistribution in Fisher rat right atrium at 1 to 3 mCi, iv after 20 mins; assay type: ADME, organism-based, Cardiac atrium; outline: as §1
[12] = system: Blood; experiment: Biodistribution in Fisher rat blood at 1 to 3 mCi, iv after 20 mins; assay type: ADME, organism-based; outline: as §1
[13] = Biodistribution in Fisher rat atrioventricular node at 1 to 3 mCi, iv after 20 mins; assay type: ADME, organism-based; outline: as §1
[14] = Biodistribution in Fisher rat skeletal muscle s at 1 to 3 mCi, iv after 20 mins; assay type: ADME, organism-based, Muscle tissue; outline: as §1

Structure (SMILES)	Drug uptake [1]	Drug uptake [2]	Drug uptake [3]	Drug uptake [4]	Drug uptake [5]	Drug uptake [6]	Drug uptake [7]	Drug uptake [8]	Drug uptake [9]	Drug uptake [10]	Drug uptake [11]	Drug uptake [12]	Drug uptake [13]	Drug uptake [14]
C[N+]1([11CH3])CCOC(O)(c2ccccc2)C1.O=S(=O)([O-])C(F)(F)F (stereo not drawn)	31.835 % ID/g	1.302 % ID/g	1.316 % ID/g	6.284 % ID/g	0.022 % ID/g	0.938 % ID/g	0.859 % ID/g	3.618 % ID/g	0.01 % ID/g	0.526 % ID/g	0.488 % ID/g	0.181 % ID/g	1.083 % ID/g	0.091 % ID/g
C[N+]1(C[18F])CCOC(O)(c2ccccc2)C1.O=S(=O)([O-])C(F)(F)F (stereo not drawn)	17.434 % ID/g	3.423 % ID/g	0.037 % ID/g	4.378 % ID/g	0.046 % ID/g	0.744 % ID/g	1.28 % ID/g	11.651 % ID/g	1.557 % ID/g	0.796 % ID/g	0.756 % ID/g	0.201 % ID/g	0.793 % ID/g	0.145 % ID/g

Source: ChEMBL document CHEMBL1142885, “Evaluation of [11C]hemicholinium-15 and [18F]hemicholinium-15 as new potential PET tracers for the high-affinity choline uptake system in the heart” (Bioorg Med Chem, 2007)
